Screens (PubChem BioAssay)
Shown are actives, neighbours in structure and some others; about 1.7% of the full set was active somewhere.
CSN deneddyl inh: CSN deneddylation inhibition. Q92905. AID 651999. inhibition, % at 12.5 µM. Purified CSN, SCF-Nedd8-OG deneddylation, fluorescence polarization. 360,000 compounds, 0.38% hits;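 active means pattern-corrected inhibition above about 35%, with an unprinted fluorescence ratio check between 0.5 and 1.5, limit read from the data, passing the limit was not always enough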;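 further: 0% = enzyme with substrate and 100% = substrate without enzyme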
Target sequence (Q92905 whole entry, looked up, one chain of several): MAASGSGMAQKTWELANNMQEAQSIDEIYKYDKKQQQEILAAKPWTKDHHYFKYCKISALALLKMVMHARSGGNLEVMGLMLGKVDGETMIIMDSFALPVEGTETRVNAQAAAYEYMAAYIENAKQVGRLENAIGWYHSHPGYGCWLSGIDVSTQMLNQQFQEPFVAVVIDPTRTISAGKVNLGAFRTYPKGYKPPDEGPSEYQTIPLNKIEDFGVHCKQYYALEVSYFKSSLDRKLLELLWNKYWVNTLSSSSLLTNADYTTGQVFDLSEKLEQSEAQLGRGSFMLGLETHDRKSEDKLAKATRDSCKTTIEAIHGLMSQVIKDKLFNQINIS
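Assay system: Purified human Csn5 enzyme expressed in HEK293T cells | Amount: Enzyme 0.24 nM | Measured by: Fluorescence polarization readout | Medium: Tris/NaCl/DTT buffer, pH 7.5 | Compound dosing: One concentration, 12.5 µM, 0.25% DMSO | Times: 90 min incubation of compound, enzyme and substrate at room temperature | Control set: no-enzyme wells high, enzyme-with-substrate wells low | Read-out: % inhibition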
IDE cell inh: cellular human IDE inhibition | P14735 | HEK cells, FAbetaB cleavage, fluorescence polarization | inhibition, % at 5.59 µM | 320,000 compounds, 0.41% hits | AID 434962;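 active means percent inhibition above the average of all tested compounds plus 3 SD, set per screening campaign, cut at about 16% in these data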;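 further: IDE supplied by intact live HEK cells; FP after avidin binding of uncleaved biotin substrate so inhibition keeps polarization high; 0% = DMSO wells and 100% = 60 µM reference IDE inhibitor Ii1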
Rpn11 block: inhibitors of human proteasome Rpn11; human 26S proteasome, Ub4-pepOG fluorescence polarization; 20S core pre-blocked with epoxomicin; inhibition, % at 20 µM; 360,000 compounds, 0.59% hits;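 active means inhibition at 20 µM, scaled to each plate's controls, above about 33%, limit read from the data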
Target sequence (O00487 whole entry, looked up): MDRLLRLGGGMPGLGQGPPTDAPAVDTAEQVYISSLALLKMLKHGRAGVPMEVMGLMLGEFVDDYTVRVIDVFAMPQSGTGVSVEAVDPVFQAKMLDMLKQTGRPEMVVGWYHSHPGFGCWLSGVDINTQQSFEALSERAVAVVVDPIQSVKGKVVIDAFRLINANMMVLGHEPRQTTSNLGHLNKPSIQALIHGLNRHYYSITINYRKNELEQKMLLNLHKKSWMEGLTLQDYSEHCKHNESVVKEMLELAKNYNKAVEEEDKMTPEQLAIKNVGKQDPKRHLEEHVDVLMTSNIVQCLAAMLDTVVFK
HNF4A DNA FP: change in binding of human HNF4 alpha to DNA. P41235. HNF4a-FITC DNA binding, fluorescence polarization, 1 h. activity change, % at 10 µM. 360,000 compounds, 0.3% hits; in the data active means activity change above about 30%, passing the limit was not always enough
TPT1 inhibitor: inhibitors of Candida albicans tRNA 2'-phosphotransferase TPT1 | recombinant caTPT1, FP RNA substrate dephosphorylation | inhibition, % at 5 µM | 300,000 compounds, 0.81% hits | AID 1962;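 active means inhibition above the mean of all tested compounds plus 3 SD, set per screening campaign, cut at about 24% in these data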;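 further: plate controls were DMSO alone for no effect and ferristatin control at 100 nM for full effect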
IDE cell activ: IDE (human) activation, cell-based | AID 493087 | activation, % at 5.96 µM | 340,000 compounds, 0.073% hits | P14735 | HEK cells, FAbeta-B cleavage, fluorescence polarization; 0% vehicle, 100% cell-free pure enzyme wells;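 active means activation above the mean of all tested compounds plus 3 SD, set per screening campaign, cut at about 17% in these data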
caTPT1 confirm: TPT1 (C. albicans) inhibition, confirmation. 2,400 compounds, 74% hits. inhibition, % at 5 µM. recombinant caTPT1, fluorescence polarization, RNase T1 coupled. AID 2149. shares compounds with TPT1 inhibitor;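 active means inhibition above the primary screen limit, the mean inhibition of all tested compounds plus 3 SD, cut at about 25% in these data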
RNase T1 counter: RNase T1 inhibition in TPT1 counter-screen; shares compounds with TPT1 inhibitor; RNase T1 cleavage, fluorescence polarization, 1536-well; inhibition, % at 5 µM; 2,400 compounds, 83% hits; AID 2153;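 active means inhibition above the solvent-only control well mean plus 3 SD, limit set per screening run, cut at about 23% in these data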;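 further: plate controls were DMSO wells with enzyme for no effect and wells without RNase T1 for full effect; inhibitors block cleavage so intact labeled substrate keeps polarization high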
* = called active by the depositor; nt = no result shown; + = active, no number.

SMILES	CSN deneddyl inh	IDE cell inh	Rpn11 block	HNF4A DNA FP	TPT1 inhibitor	IDE cell activ	caTPT1 confirm	RNase T1 counter
O=[N+]([O-])C(/C=C(\Cl)[N+](=O)[O-])=C(N1CCCCC1)N1CCCCC1	7.2	-1.3	1.1	-0.3	35.1*	0.1	41.6*	58.0*
Cc1ccccc1[C@]1(C)ON(c2ccccc2C(F)(F)F)C1=O	nt	-0.1	nt	nt	nt	nt	nt	nt
CC(C)C[C@H]1CN(CCCC[C@@H]2CNC(=O)C(=O)N2CCc2ccccc2)C(=O)C(=O)N1CCC1CCCCC1	-7.3	nt	nt	5.5	nt	nt	nt	nt
COc1ccc(OC)c(/C=C2\SC(=S)N(Cc3cccnc3)C2=O)c1	50.7	4.5	-66.7	71.3	65.4*	-13.1	68.5*	77.5*
Cc1ccc(C(=O)NNC(=O)c2ccc(S(=O)(=O)N3CCCCC3)cc2)cc1	0.1	-0.6	-2.3	5.3	nt	1.9	nt	nt
CN1CCc2c(sc3nc(SCC(N)=O)n(-c4ccccc4)c(=O)c23)C1	1.3	5.5	32.6	20.1	44.8*	-12.8	103.8*	109.4*
CCN(CC)c1ccc2cc(C(=O)NNC(=O)c3ccc(S(=O)(=O)N4CCCCC4)cc3)c(=O)oc2c1	16.7	0.4	nt	14.1	48.9*	4.6	76.9*	85.9*
O=C1OCCC1=CN1CCCCC1	0.3	nt	5.8	-1.5	nt	nt	nt	nt
Cc1csc(NC(=O)c2sc3nc(-c4cccs4)ccc3c2N)n1	nt	-1.8	nt	nt	26.7*	nt	25.8*	40.9*
N#CC1C=Cc2c(ccc3ccccc23)N1C(=O)c1ccccc1 (stereo not given)	-1.8	nt	-6.4	-2.5	nt	2.6	nt	nt
Cc1ccc(-n2c(C)cc(/C=N/Nc3ccc([N+](=O)[O-])cn3)c2C)cc1	6.7	-2.4	19.2	2.6	33.8*	-7.5	34.8*	47.2*
N=c1c(S(=O)(=O)c2ccccc2)cc2c(=O)n3ccccc3nc2n1Cc1ccco1	26.1	6.2	12.9	-1.8	26.3*	-3.4	8.9	17.1
CCN(CC)c1ccc2cc(C#N)c(=O)oc2c1	-11.8	13.4	7.3	21.6	46.0*	nt	44.5*	57.7*
CCOC(=O)C1=C(C)N=c2s/c(=C/c3cccc(OCC(=O)O)c3)c(=O)n2C1c1ccc(F)cc1 (stereo not given)	nt	7.2	nt	nt	4.0	nt	nt	nt
CC1(Oc2cccc(C#N)c2)CCN(Cc2ccccc2OC(F)F)C1 (stereo not given)	6.0	nt	0.3	-0.6	nt	nt	nt	nt
C=CCN1C(=O)/C(=C/c2ccc(-c3ccc(F)cc3)o2)SC1=S	54.3	1.6	33.9	3.9	81.1*	0.3	115.0*	120.0*
CC(C)N1CCc2c(sc(N)c2C#N)C1	9.3	7.7	30.2	18.5	29.8*	-5.3	41.6*	48.3*
COc1ccc(OCCCC(=O)OCC(=O)N2CCN(S(=O)(=O)c3ccc(C)cc3C)CC2)cc1	0.1	nt	1.6	5.4	nt	0.5	nt	nt
CC(=O)c1ccccc1NCC(=O)Nc1ccc(C)cc1	-1.4	2.4	0.5	-3.4	+	0.6	17.8	29.0*
O=c1c(Cl)c(NCc2ccco2)cnn1C12CC3CC(CC(C3)C1)C2	1.9	7.8	-3.0	2.5	-0.5	-0.4	nt	nt
COc1ccc2cc(C3CC=C(COC(C)=O)CN3S(=O)(=O)c3ccccc3[N+](=O)[O-])n(C(=O)OC(C)(C)C)c2c1 (stereo not given)	0.9	nt	nt	-6.9	nt	nt	nt	nt
Cc1ccc(S(=O)(=O)c2cc3c(=O)n4ccccc4nc3n(Cc3ccco3)c2=N)cc1C	nt	1.1	nt	nt	25.0*	nt	18.4	20.7
COc1ccc2sc(C)[n+](C)c2c1	-1.1	6.5	-7.8	2.7	-1.9	-3.2	nt	nt
CCOC(=O)N1CCN(C(=O)C[C@@H]2C[C@@]3(C(=O)OCC)CCCC=C3N(CCC3=CCCCC3)C2=O)CC1	3.5	nt	nt	-2.7	nt	nt	nt	nt
O=C(O)c1ccc(/C=C/c2nc3ccccc3c(=O)[nH]2)cc1	-0.2	-3.3	-1.8	-1.7	-3.8	2.9	nt	nt
SMILES	CSN deneddyl inh	IDE cell inh	Rpn11 block	HNF4A DNA FP	TPT1 inhibitor	IDE cell activ	caTPT1 confirm	RNase T1 counter
Cc1cc(N2CCN(C(C(=O)NC3CCCC3)C(C)(C)C)CC2)c2ccccc2n1 (stereo not given)	5.7	nt	nt	1.9	nt	nt	nt	nt
CCOC(=O)Cc1csc(NC(=O)c2cccnc2)n1	-9.2	1.1	-0.6	3.6	2.0	8.0	nt	nt
CCCCCCC(=O)Nc1ccc(C(=O)N/N=C/c2cccnc2)cc1	-1.8	2.5	1.0	5.2	-1.0	-5.2	nt	nt
Cc1ccc(S(=O)(=O)N(c2nc(N(C)C)nc(N(C)C)n2)n2cnnc2)cc1	-2.5	0.9	-6.4	-0.9	28.9*	2.9	7.2	11.6
CCC(C)(C)C1CCc2c(sc(N)c2C(N)=O)C1 (stereo not given)	-0.6	1.8	20.5	3.1	14.3	1.3	nt	nt
CN(Cc1ccco1)C(=O)CC[C@H]1O[C@@H](n2ccc(=O)[nH]c2=O)[C@H](O)[C@@H]1O	-1.6	nt	-9.4	-3.7	nt	nt	nt	nt
Cc1cccn2c(=O)c3cc(S(=O)(=O)c4ccccc4)c(=N)n(Cc4ccco4)c3nc12	-3.4	3.3	6.0	-3.3	6.1	8.3	nt	nt
CCCS(=O)(=O)NC(=O)C1(C)CCN(C(=O)c2cc(-c3cccs3)oc2C)C1 (stereo not given)	2.0	nt	-1.1	0.8	nt	nt	nt	nt
COc1ccc2c(C=O)c[nH]c2c1	2.2	5.4	9.3	4.9	0.4	1.6	nt	nt
C#CCOCCOCCOCCNc1nc(N2CCN(C(=O)CCCCCCCCCCNC(=O)[C@H](CCCCN)n3cc(CCCC(=O)O)nn3)CC2)nc(N2CCN(C(=O)CCCCCCCCCCNC(=O)[C@@H]([C@H](C)O)n3cc(C)nn3)CC2)n1	-2.7	-1.5	-3.0	4.1	-2.1	-1.0	nt	nt
O=C(Cn1cnc2ccccc21)N/N=C/c1cccc([N+](=O)[O-])c1	-1.9	6.7	-11.5	0.5	35.6*	1.6	8.0	9.6
Cc1sccc1C1C(C#N)=C(N)SC(N)=C1C#N	nt	17.6*	nt	nt	100.2*	nt	70.1*	84.5*
O=[N+]([O-])c1ccc(-c2nc(Cl)c3c(n2)CCCC3)o1	-2.1	nt	-8.1	-0.1	nt	nt	nt	nt
CCOC(=O)c1c(/N=C/N(C)C)sc(/C=N/Nc2ccccc2)c1-c1ccc(Cl)cc1	4.9	5.9	42.9*	26.4	40.2*	3.2	29.2*	43.3*
CC(C(=O)O)N1C(=O)/C(=C/C=C/c2ccco2)SC1=S (stereo not given)	48.7	0.1	nt	-46.5	60.7*	-6.1	34.1*	44.8*
COc1ccc(C(=O)Nc2nnc(CC(=O)N/N=C/c3ccc(O)cc3O)s2)cc1	32.5	14.1	6.7	-13.4	52.9*	-31.5	81.3*	82.5*
